Calls of active or inactive are those of the source. The calls are words filed in the database; no cut-off is given here.
Experiments:
DU-145 [1] = experiment: Antiproliferative activity against human DU145 cells assessed as reduction in cell viability at 10 uM incubated for 48 hrs by MTT assay; format: functional, cell-based
Outline: (§1)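 Cells grown in DMEM with 10% heat-inactivated FBS and penicillin/streptomycin at 37 °C, 5% CO2, seeded at 7 × 10^3 cells/well. After 24 h, treated 48 h at 1, 10 or 50 μM. MTT 0.5 mg/mL added for 4 h at 37 °C, formazan dissolved in DMSO, A570 read. Eight replicate wells per group, at least three independent experiments, % of control, mean ± SEM.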

A549 [2] = experiment: Antiproliferative activity against human A549 cells assessed as reduction in cell viability at 1 uM incubated for 48 hrs by MTT assay; format: functional, cell-based; outline: as §1
U-87 MG [3] = experiment: Antiproliferative activity against human U-87MG cells assessed as reduction in cell viability at 10 uM incubated for 48 hrs by MTT assay relative to control; format: functional, U-87MG ATCC; outline: as §1
DU-145 [4] = experiment: Antiproliferative activity against human DU145 cells assessed as reduction in cell viability at 1 uM incubated for 48 hrs by MTT assay; format: functional, cell-based; outline: as §1
A549 [5] = experiment: Antiproliferative activity against human A549 cells assessed as reduction in cell viability at 50 uM incubated for 48 hrs by MTT assay; format: functional, cell-based; outline: as §1
U-87 MG [6] = experiment: Antiproliferative activity against human U-87MG cells assessed as reduction in cell viability at 50 uM incubated for 48 hrs by MTT assay relative to control; format: functional; conditions: for inhibition: U-87MG ATCC; outline: as §1
A 172 [7] = experiment: Antiproliferative activity against human A172 cells assessed as reduction in cell viability at 10 uM incubated for 48 hrs by MTT assay; format: functional, cell-based; outline: as §1
A 172 [8] = experiment: Antiproliferative activity against human A172 cells assessed as reduction in cell viability at 50 uM incubated for 48 hrs by MTT assay; format: functional, cell-based; outline: as §1
A 172 [9] = experiment: Antiproliferative activity against human A172 cells assessed as reduction in cell viability at 1 uM incubated for 48 hrs by MTT assay; format: functional, cell-based; outline: as §1
A549 [10] = experiment: Antiproliferative activity against human A549 cells assessed as reduction in cell viability at 10 uM incubated for 48 hrs by MTT assay; format: functional, cell-based; outline: as §1
U-87 MG [11] = experiment: Antiproliferative activity against human U-87MG cells assessed as reduction in cell viability at 1 uM incubated for 48 hrs by MTT assay relative to control; format: functional, U-87MG ATCC; outline: as §1
DU-145 [12] = experiment: Antiproliferative activity against human DU145 cells assessed as reduction in cell viability at 50 uM incubated for 48 hrs by MTT assay; format: functional, cell-based; outline: as §1
Rattus norvegicus = species: Rattus norvegicus; experiment: Selectivity index, ratio of IC50 for inhibition of Sprague-Dawley rat brain microsome HO-2 to IC50 for inhibition of Sprague-Dawley rat spleen microsome HO-1
Heme oxygenase 1 = molecular target: T1, Heme oxygenase 1 (Rattus norvegicus, UniProt P06762); experiment: Inhibition of Sprague-Dawley rat spleen microsome HO-1 assessed as bilirubin formation incubated for 60 mins by double-beam spectrophotometry; format: microsomes
T1 sequence (P06762 whole entry): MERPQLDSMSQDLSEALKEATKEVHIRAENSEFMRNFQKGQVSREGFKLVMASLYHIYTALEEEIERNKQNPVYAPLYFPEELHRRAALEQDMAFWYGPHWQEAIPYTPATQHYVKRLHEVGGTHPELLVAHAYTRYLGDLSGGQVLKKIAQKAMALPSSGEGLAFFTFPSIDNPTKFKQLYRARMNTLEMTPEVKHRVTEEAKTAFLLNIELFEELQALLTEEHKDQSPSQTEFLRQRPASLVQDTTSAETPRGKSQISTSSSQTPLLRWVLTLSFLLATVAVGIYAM

DU-145 [13] = experiment: Reduction in HO-1 expression in human DU-145 cells at 10 uM incubated for 48 hrs by Western blot analysis; format: functional, cell-based
Outline: (§2)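 Cells treated 48 h at 10 μM. Lysed in Tris/EDTA/EGTA/sucrose buffer with protease and phosphatase inhibitors, sonicated, spun. 30 μg protein resolved on 4–15% Bis-Tris gel, transferred to PVDF, probed for HO-1. Band density normalized to actin and given as fold change; three independent experiments, mean ± SEM.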

Heme oxygenase 2 = molecular target: T2, Heme oxygenase 2 (Rattus norvegicus, UniProt P23711); experiment: Inhibition of Sprague-Dawley rat brain microsome HO-2 assessed as bilirubin formation incubated for 60 mins by double-beam spectrophotometry; format: microsomes
T2 sequence (P23711 whole entry): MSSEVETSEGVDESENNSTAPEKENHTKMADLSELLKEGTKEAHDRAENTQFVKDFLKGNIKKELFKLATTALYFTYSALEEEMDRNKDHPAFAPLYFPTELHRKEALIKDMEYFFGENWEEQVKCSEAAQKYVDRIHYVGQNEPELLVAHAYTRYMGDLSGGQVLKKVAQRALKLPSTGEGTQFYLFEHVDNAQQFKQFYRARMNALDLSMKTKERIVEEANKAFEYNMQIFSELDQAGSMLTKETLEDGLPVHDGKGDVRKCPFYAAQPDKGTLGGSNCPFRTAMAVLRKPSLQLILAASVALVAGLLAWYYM

U-87MG ATCC [14] = experiment: Reduction in VEGF intracellular expression in human U-87 MG cells by Western blot analysis; format: functional, cell-based
Outline: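 U87MG cells treated 48 h with vehicle or 10 μM compound. Lysates (30 μg protein) resolved on 4–15% Bis-Tris gel and immunoblotted with goat polyclonal anti-VEGF; β-tubulin and β-actin antibodies also used.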

U-87MG ATCC [15] = experiment: Reduction in VEGF release in human U-87 MG cells by ELISA; format: functional, cell-based
Outline: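 Confluent U87MG cells in 1% FBS medium treated 48 h with 10 μM compound or vehicle. VEGF-A in the conditioned medium measured by sandwich ELISA: capture antibody, biotinylated anti-human VEGF, HRP-streptavidin, TMB substrate, absorbance at 450 nm.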

H5V = experiment: Antiangiogenesis activity in mouse H5V cells assessed as decrease in tube like structure formation using culture medium derived from human U-87 MG cells treated at 10 uM for 48 hrs; format: functional, cell-based
Outline: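 Conditioned medium: subconfluent U87MG cells held 48 h at 37 °C in 1% FBS medium with 10 μM compound or vehicle, then spun and frozen. Overnight-starved H5V endothelial cells seeded on reduced-growth-factor basement membrane matrix and cultured 48 h at 37 °C in the conditioned medium. Tubes counted in three random fields and expressed as % of control.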

[16] = molecular target: T3, Heme oxygenase 1 (Homo sapiens) (UniProt P09601); experiment: Inhibition of human HO-1 activity in human U-87MG cells assessed as bilirubin formation at 10 uM
T3 sequence (whole entry): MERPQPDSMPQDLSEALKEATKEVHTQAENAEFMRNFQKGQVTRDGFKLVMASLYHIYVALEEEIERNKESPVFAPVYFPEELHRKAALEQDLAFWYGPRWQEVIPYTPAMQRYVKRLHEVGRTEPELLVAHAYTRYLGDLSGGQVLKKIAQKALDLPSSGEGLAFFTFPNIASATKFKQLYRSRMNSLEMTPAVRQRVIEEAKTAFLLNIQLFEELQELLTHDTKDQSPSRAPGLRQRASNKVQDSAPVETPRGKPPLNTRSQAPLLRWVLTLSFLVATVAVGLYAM

[17] = molecular target: T3, Heme oxygenase 1 (Homo sapiens); experiment: Inhibition of human HO-1 activity in human U-87MG cells assessed as reduction in immunoreactivity in cytoplasm at 10 uM incubated for 48 hrs […]; format: cell-based
Outline: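 U87MG cells on coverslips treated 48 h at 10 μM or left untreated. Fixed in 4% paraformaldehyde, permeabilized with 0.2% Triton X-100, blocked with 0.1% BSA, probed with rabbit anti-HO-1 then Alexa Fluor 488 anti-rabbit. Nuclei counterstained with DAPI; random fields imaged by fluorescence microscopy.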

U-87 MG [18] = experiment: Antiinvasive activity against human U-87 MG cells assessed as reduction in cell motility measured after 48 hrs by wound healing assay; format: functional, cell-based; conditions: U-87MG ATCC
Outline: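 Confluent U87MG monolayers (5 × 10^4 cells/well) scratched with a pipette tip, then cultured in 1% serum medium with or without 10 μM compound. Cells advancing into the wound counted at 24 and 48 h in three random high-power fields per well, duplicate wells, and expressed as % of control. Mean ± SEM.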

U-87MG ATCC [19] = experiment: Reduction in HO-1 expression in human U-87MG cells at 10 uM incubated for 48 hrs by Western blot analysis; format: functional, cell-based; outline: as §2

SMILES	inhibition (A549 [2])	inhibition at 10 µM (U-87 MG [3]) [%]	inhibition (A 172 [7])	inhibition (A 172 [8])	inhibition (A 172 [9])	inhibition (A549 [10])	inhibition at 1 µM (U-87 MG [11]) [%]	further results
CN(C(=O)Cn1ccnc1)C(c1ccccc1)c1ccc(OCc2ccccc2)cc1 (configuration not stated)	inactive	20	Active	Active	Active	inactive	20	inhibition (DU-145 [1]): Active; inhibition (DU-145 [4]): Active; inhibition (A549 [5]): Active; inhibition (U-87 MG [6]): Active; inhibition (DU-145 [12]): Active
O=C(Cn1ccnc1)NC(c1ccccc1)c1ccccc1	–	–	–	–	–	–	–	Selectivity Index (Rattus norvegicus): 0.5
CN(C(=O)Cn1ccnc1)c1ccccc1	–	–	–	–	–	–	–	IC50 (Heme oxygenase 1): 2500 µM
CN(C(=O)Cn1ccnc1)C(c1ccccc1)c1cccc(Br)c1 (configuration not stated)	inactive	> 30	inactive	inactive	inactive	inactive	> 30	inhibition at 50 µM (U-87 MG [6]): > 30%
CN(C(=O)Cn1ccnc1)C(c1ccccc1)C1CCCCC1 (configuration not stated)	–	–	Active	Active	Active	–	–	–
CN(C(=O)Cn1ccnc1)C(c1ccccc1)c1ccc(I)cc1 (configuration not stated)	inactive	> 30	Active	Active	–	inactive	> 30	Activity (DU-145 [13]): Active; inhibition (A549 [5]): Active; inhibition (U-87 MG [6]): Active; inhibition (DU-145 [12]): Active
CN(C(=O)Cn1ccnc1)C(c1ccccc1)c1ccccc1	inactive	–	Active	Active	Active	inactive	–	Activity (DU-145 [13]): Active
FC(F)(F)c1ccc(SC[C@@H]2CO[C@](CCc3ccc(Cl)cc3)(Cn3ccnc3)O2)nc1	–	–	–	–	–	–	–	IC50 (Heme oxygenase 2): 16 µM; IC50 (Heme oxygenase 1): 2.1 µM
CN(C(=O)Cn1ccnc1)C(c1ccccc1)C1CCCC1 (configuration not stated)	–	–	Active	Active	Active	–	–	–
CN(C(=O)Cn1ccnc1)C(c1ccccc1)c1ccc(OCc2ccc(Br)cc2)cc1 (configuration not stated)	inactive	20	Active	Active	–	inactive	20	inhibition (DU-145 [1]): Active; inhibition (DU-145 [4]): Active; inhibition (A549 [5]): Active; inhibition (U-87 MG [6]): Active; inhibition (DU-145 [12]): Active
CN(C(=O)Cn1ccnc1)C(c1ccccc1)c1ccc(Cl)cc1 (configuration not stated)	inactive	> 60	Active	Active	Active	inactive	> 60	Activity (U-87MG ATCC [14]): Active; Activity (U-87MG ATCC [15]): Active; Activity (H5V): Active; inhibition at 50 µM (U-87 MG [6]): > 60%; inhibition [16]: Active; inhibition [17]: Active; Activity (U-87 MG [18]): Active; Activity (U-87MG ATCC [19]): Active
